MIC data for 4 compounds are collected here from ChEMBL document CHEMBL4351006, “A new exploration towards aminothiazolquinolone oximes as potentially multi-targeting antibacterial agents: Design, synthesis and evaluation acting on microbes, DNA, HSA and topoisomerase IV” (Eur J Med Chem, 2019).

Assay [1] deals with Pseudomonas aeruginosa. The assay can be described thus: Antibacterial activity against Pseudomonas aeruginosa assessed as reduction in bacterial cell viability incubated for 24 hrs by two fold serial dilution method. The assay is classed as functional. In a few lines: (§1)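 Broth two-fold serial dilution run to CLSI guidelines. Chloromycin, norfloxacin and fluconazole served as reference drugs.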

Assay [2] deals with Escherichia coli. Description: Antibacterial activity against Escherichia coli ATCC 25922 assessed as reduction in bacterial cell viability incubated for 24 hrs by two fold serial dilution method. It counts as functional. The note with it: ATCC 25922, 24 h. In a few lines:
as §1

The subject of assay [3] is Staphylococcus aureus. Description: Antibacterial activity against methicillin resistant Staphylococcus aureus N315 assessed as reduction in bacterial cell viability incubated for 24 hrs by two fold serial dilution method. It counts as functional. The note with it: N315, 24 h. In a few lines: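 MIC by two-fold serial dilution following CLSI, with chloromycin and norfloxacin as reference drugs.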

Assay [4] relates to Klebsiella pneumoniae. Description: Antibacterial activity against Klebsiella pneumoniae assessed as reduction in bacterial cell viability incubated for 24 hrs by two fold serial dilution method. It counts as functional. Summed up:
as §1

Assay [5] has as its system Staphylococcus aureus. Description: Antibacterial activity against Staphylococcus aureus ATCC 29213 assessed as reduction in bacterial cell viability incubated for 24 hrs by two fold serial dilution method. The assay is classed as functional. The note with it: ATCC 29213, 24 h. In a few lines:
as §1

Assay [6] deals with Enterococcus faecalis. Description: Antibacterial activity against Enterococcus faecalis assessed as reduction in bacterial cell viability incubated for 24 hrs by two fold serial dilution method. It counts as functional. In a few lines: as §1
Assay [7] concerns Staphylococcus aureus. Description: Antibacterial activity against Staphylococcus aureus assessed as reduction in bacterial cell viability incubated for 24 hrs by two fold serial dilution method. It counts as functional. In a few lines: as §1
Assay [8] relates to Candida albicans. The assay can be described thus: Antifungal activity against Candida albicans assessed as reduction in fungal cell viability incubated for 24 hrs by two fold serial dilution method. The assay is classed as functional. Summed up:
as §1

Assay [9] concerns Aspergillus fumigatus. Description: Antifungal activity against Aspergillus fumigatus assessed as reduction in fungal cell viability incubated for 24 hrs by two fold serial dilution method. The assay is classed as functional. In a few lines:
as §1

In assay [10] the test system is Staphylococcus aureus. Description: Antibacterial activity against Staphylococcus aureus ATCC 25923 assessed as reduction in bacterial cell viability incubated for 24 hrs by two fold serial dilution method. The conditions noted are these: ATCC 25923, 24 h. The assay is classed as functional. Summed up:
as §1

In assay [11] the test system is Candida parapsilosis. The assay can be described thus: Antifungal activity against Candida parapsilosis ATCC 22019 assessed as reduction in fungal cell viability incubated for 24 hrs by two fold serial dilution method. The note with it: Lodderomyces parapsilosis, ATCC 22019, 24 h.
Assay [12] has as its system Candida albicans. Description: Antifungal activity against Candida albicans ATCC 90023 assessed as reduction in fungal cell viability incubated for 24 hrs by two fold serial dilution method. The conditions noted are these: ATCC 90023, 24 h. It counts as functional. In a few lines: as §1
In assay [13] the test system is Pseudomonas aeruginosa. The assay can be described thus: Antibacterial activity against Pseudomonas aeruginosa ATCC 27853 assessed as reduction in bacterial cell viability incubated for 24 hrs by two fold serial dilution method. The assay is classed as functional. The conditions noted are these: ATCC 27853, 24 h. In a few lines:
as §1

For assay [14], the system named is Escherichia coli. The assay can be described thus: Antibacterial activity against Escherichia coli assessed as reduction in bacterial cell viability incubated for 24 hrs by two fold serial dilution method. It counts as functional. Summed up:
as §1

The subject of assay [15] is Candida tropicalis. Description: Antifungal activity against Candida tropicalis assessed as reduction in fungal cell viability incubated for 24 hrs by two fold serial dilution method. The assay is classed as functional. In a few lines: as §1
The test system of assay [16] is Acinetobacter baumannii. Description: Antibacterial activity against Acinetobacter baumannii assessed as reduction in bacterial cell viability incubated for 24 hrs by two fold serial dilution method. The assay is classed as functional. In a few lines: as §1
Assay [17] concerns Klebsiella pneumoniae. The assay can be described thus: Potentiation of cefixime-mediated antibacterial activity against Klebsiella pneumoniae assessed as cefixime MIC incubated for 24 hrs by two fold serial dilution method (reference value: 15.76 10^-3 mM). The assay is classed as functional.
Assay [18] has as its system Candida albicans. The assay can be described thus: Potentiation of fluconazole-mediated antifungal activity against Candida albicans assessed as fluconazole MIC incubated for 24 hrs by two fold serial dilution method (reference value: 13.06 10^-3 mM). The assay is classed as functional.
For assay [19], the system named is Candida tropicalis. Description: Potentiation of fluconazole-mediated antifungal activity against Candida tropicalis assessed as fluconazole MIC incubated for 24 hrs by two fold serial dilution method (reference value: 26.12 10^-3 mM). It counts as functional.
Assay [20] relates to Staphylococcus aureus. The assay can be described thus: Potentiation of cefixime-mediated antibacterial activity against methicillin resistant Staphylococcus aureus N315 assessed as cefixime MIC incubated for 24 hrs by two fold serial dilution method (reference value: 31.52 10^-3 mM). The assay is classed as functional. The note with it: N315, 24 h.
The test system of assay [21] is Staphylococcus aureus. Description: Potentiation of cefixime-mediated antibacterial activity against Staphylococcus aureus assessed as cefixime MIC incubated for 24 hrs by two fold serial dilution method (reference value: 31.52 10^-3 mM). The assay is classed as functional.

Converted amounts (≈) assume the structure as drawn.

Turning to `CCn1cc(-c2csc(N)n2)c(=O)c2cc(F)c(N3CCN(C/C(=N/OC)c4ccc(Cl)cc4)CC3)cc21`, the MIC in assay [1] turned out to be 231 µM (≈ 128 µg/mL); in assay [2] it was 461 µM (≈ 256 µg/mL); in assay [3] it was 29 µM (≈ 16.1 µg/mL); in assay [4], 231 µM (≈ 128 µg/mL); in assay [5], 231 µM (≈ 128 µg/mL); in assay [6], 115 µM (≈ 63.8 µg/mL). The MIC in assay [7] was 231 µM (≈ 128 µg/mL); in [8], 231 µM (≈ 128 µg/mL); in assay [9], 461 µM (≈ 256 µg/mL); in assay [10], 58 µM (≈ 32.2 µg/mL); in [11] it was 115 µM (≈ 63.8 µg/mL); in assay [12] it was 463 µM (≈ 257 µg/mL). The MIC in [13] is 58 µM (≈ 32.2 µg/mL); in assay [14] it was 231 µM (≈ 128 µg/mL); in assay [15], 115 µM (≈ 63.8 µg/mL); in assay [16] it was 115 µM (≈ 63.8 µg/mL).

As to `CCO/N=C(\C)CN1CCN(c2cc3c(cc2F)c(=O)c(-c2csc(N)n2)cn3CC)CC1`, the MIC in [1] was 135 µM (≈ 63.8 µg/mL); in assay [2], 68 µM (≈ 32.1 µg/mL); in [3], 135 µM (≈ 63.8 µg/mL); in [4] it was 135 µM (≈ 63.8 µg/mL); in [5], 68 µM (≈ 32.1 µg/mL); in assay [6] it was 68 µM (≈ 32.1 µg/mL). Besides, the MIC was found to be 34 µM (≈ 16.1 µg/mL) in assay [7]; 1080 µM (≈ 512 µg/mL) in assay [8]; 542 µM (≈ 256 µg/mL) in assay [9]; 135 µM (≈ 63.8 µg/mL) in assay [10]; 68 µM (≈ 32.1 µg/mL) in assay [11]; 542 µM (≈ 256 µg/mL) in assay [12]. The MIC in [13] is 135 µM (≈ 63.8 µg/mL); in assay [14], 135 µM (≈ 63.8 µg/mL); in assay [15], 68 µM (≈ 32.1 µg/mL); in assay [16], 135 µM (≈ 63.8 µg/mL).

`C=CC1=C(C(=O)O)N2C(=O)[C@@H](NC(=O)/C(=N\OCC(=O)O)c3csc(N)n3)[C@H]2SC1` [CEFIXIME]: the MIC was determined as 7.88 µM in [17]; 3.26 µM in assay [18]; 26.1 µM in assay [19]; 3.94 µM in [20]; 7.88 µM in assay [21].

For the compound `CCn1cc(-c2csc(N)n2)c(=O)c2cc(F)c(N3CCN(C/C(=N/OC)c4ccc(F)cc4)CC3)cc21`, the MIC came to 951 µM (≈ 512 µg/mL) in assay [1]; 951 µM (≈ 512 µg/mL) in assay [2]; 238 µM (≈ 128 µg/mL) in assay [3]; 951 µM (≈ 512 µg/mL) in assay [4]; 475 µM (≈ 256 µg/mL) in assay [5]; 475 µM (≈ 256 µg/mL) in assay [6]. Also, the MIC came out at 475 µM (≈ 256 µg/mL) in assay [7]; 951 µM (≈ 512 µg/mL) in assay [8]; 951 µM (≈ 512 µg/mL) in [9]; 238 µM (≈ 128 µg/mL) in [10]; 951 µM (≈ 512 µg/mL) in assay [11]; 951 µM (≈ 512 µg/mL) in assay [12]. In addition, the MIC is 951 µM (≈ 512 µg/mL) in assay [13], 475 µM (≈ 256 µg/mL) in [14], 951 µM (≈ 512 µg/mL) in [15] and 951 µM (≈ 512 µg/mL) in [16].
